An excerpt weighted towards active compounds, which were near 4% of everything screened.
hiPSC survival: enhancers of human iPSC single-cell survival; survival enhancement, % at 20 µM; 0.044% of 360,000 active; hiPSC single-cell survival, ATPlite luminescence; 100% = ROCK inhibitor wells, 0% = DMSO; in the data active = survival enhancement above about 18%;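 note: cells exposed to compounds for 16 hours before the ATP read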
FAS TE block: FAS thioesterase (human) inhibition; recombinant FAS-TE, OMFH fluorogenic substrate, fluorescence endpoint; inhibition, % at 15 µM; 0.67% of 360,000 active; AID 602261;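 active = compounds whose normalised, plate-corrected inhibition of enzyme fluorescence in the single-dose primary screen is 50% or more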
SENP1 FRET inh: inhibitors of human SENP1 SUMO protease catalytic domain | Q9P0U3 | AID 624204 | 0.21% of 360,000 active | inhibition, % at 10 µM | recombinant SENP1 catalytic domain, CyPet-SUMO1-YPet FRET cleavage;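 active = inhibition at least 30% at 10 µM, raw YFP signal under a set limit, fluorescence ratio 0.5 to 1.5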
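Compound: 10 µM single point, 0.5% DMSO; Test system: hSENP1 catalytic domain, recombinant; Timing: 50 min reaction at room temperature; Technique: FRET, CFP and YFP emission; Control set: no-enzyme wells low, DMSO-plus-enzyme wells high control.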
Arrestin-AP2 inh: inhibitors of human beta-arrestin and AP2 interaction | FITC-arrestin peptide / GST-AP2 beads, flow cytometry; AP2 beta2 appendage carries R879A mutation | inhibition, % at 10 µM | 0.31% of 340,000 active;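 active = inhibition above a set limit, near 3 SD of compounds lacking own fluorescence, cut at about 54% in these data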
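System: GST-AP2 R879A bound to glutathione beads, E. coli-expressed. Also added: 50 nM FITC-arrestin peptide. Schedule: compound with beads 12 min RT, then probe 1 h RT. Signal: bead flow cytometry, FITC channel. Read-out basis: percent response.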
GRIN3A LBD mod: NR3A (human) ligand-binding domain modulation | AID 1259313 | NR3A LBD differential scanning fluorimetry, Tm shift; 0% = protein alone, 100% = glycine-bound protein | 2.5% of 340,000 active | Tm shift relative to glycine control, % at 25 µM;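 active = melting temperature shift of at least 10% of the positive control shift, at one fixed dose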
Cardio protect: modulators protecting cardiomyocytes from myocardial damage; protection from H2O2 cell death, % at 20 µM; 0.63% of 360,000 active; H9c2 cardiomyocytes, H2O2 injury protection, ATPLite, 2 h; AID 588492;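 active = compounds giving at least 50% protection of heart cells from peroxide-induced death in the single-dose screen, raw or plate-pattern-corrected value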
Arr AP2 CP1: inhibitors of human beta-arrestin and AP2 interaction; shares compounds with Arrestin-AP2 inh; GST-AP2 beads, FITC arrestin peptide binding, flow cytometry; GST-fused beta2-adaptin appendage, R879A mutant; inhibition, % at 10 µM; 2% of 1,300 active;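 active = inhibition above a set limit, roughly 3 SD of non-fluorescent compound noise, cut at about 38% in these data; inactive = inhibition at or below that limit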;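 note: loss of bead fluorescence from 50 nM FITC arrestin peptide bound to appendage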
GST-FITC bead: GST-GSH bead binding interference, counter-screen; 2% of 1,300 active; GST-fluorescein binding to GSH beads, fluorescence; inhibition, % at 10 µM; shares compounds with Arrestin-AP2 inh; AID 588338;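 active = inhibition above 50%, about 3 SD of the inhibition seen with non-fluorescent compounds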;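 note: fluorescein maleimide labelled GST captured on 4 micron glutathione beads; higher means more loss of bead fluorescence from quenching or blocked binding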
Hits are given with their value; n = inactive; x = no result shown.

SMILES | hiPSC survival | FAS TE block | SENP1 FRET inh | Arrestin-AP2 inh | GRIN3A LBD mod | Cardio protect | Arr AP2 CP1 | GST-FITC bead
CCN(CC)C(=O)CSc1nnc2nnc3cc(C)ccc3n12 | n | n | n | 57.3 | n | n | n | n
O=C(N/N=C/c1ccc(N2CCOCC2)s1)c1ccc(O)cc1 | n | n | n | x | x | n | x | x
CCOc1ccccc1NC(=O)Cn1c(=O)c2ccccc2n(CC)c1=O | n | n | n | n | n | n | n | n
CC(C)(C)C(=O)Nc1nc2ccc(S(C)(=O)=O)cc2s1 | n | n | n | n | n | n | x | x
Oc1ccc(Br)cc1/C=N/n1c(-c2ccccc2)n[nH]c1=S | n | n | n | n | n | n | x | x
C[C@H](O)[C@@H]1C(=O)N2CCc3ccc(N4CCN(C)CC4)cc3[C@@H]2C[C@@H]1N(C)C(=O)c1cccnc1 | n | n | n | x | x | n | x | x
CCN(CC(=O)Nc1ccc(OC)cc1)C(=O)Cc1cccs1 | n | n | n | 55.5 | n | n | n | n
CCn1c(=O)n(CC(=O)Nc2cc(OC)ccc2OC)c(=O)c2ccccc21 | n | n | n | n | n | n | n | n
O=C(Nc1ccc(Oc2cccnc2)cc1)C1CCN(Cc2ccc(F)cc2)CC1 | n | n | n | n | n | n | x | x
O=C(COC(=O)CCc1nc2ccccc2c(=O)[nH]1)Nc1ccc(OC(F)(F)F)cc1 | n | n | n | n | n | n | x | x
CCCCCCN1CCN(C2CN(C3CCCCC3)S(=O)(=O)C2)CC1 (centres undefined) | n | n | n | x | x | n | x | x
COc1cc(/C=C/c2nc(N)nc(-c3ccccc3O)n2)cc(OC)c1OC | n | n | n | n | n | n | x | x
CCC(=O)Nc1ccc(C(=O)c2ccccc2)cc1 | n | n | n | 84.2 | n | n | n | n
CCC(C)(C)NC(=O)C(c1cccnc1)N(C(=O)c1csnn1)c1ccccc1 (centres undefined) | n | n | n | 54.2 | n | n | n | n
Cn1ccc(C(=O)OCC(=O)Nc2cccc3ccccc23)n1 | n | n | n | 59.4 | n | n | n | n
Cc1ccccc1CCNC(=O)C1CCC(=O)N(CCc2cccc(F)c2)C1 (centres undefined) | n | n | n | n | n | n | n | n
C[C@H]1CCCCO[C@H](CN(C)C(=O)Nc2ccc(F)cc2)[C@@H](C)CN([C@@H](C)CO)C(=O)c2cc(NC(=O)Nc3ccc4c(c3)OCO4)ccc2O1 | n | n | n | x | x | n | x | x
CCOC(=O)c1c(NC(=O)c2ccc(Br)o2)sc(C)c1CC | n | n | n | 98.3 | n | n | n | n
COC(=O)c1ccc(CNC(=O)C2CCC(=O)N(CCc3ccccc3)C2)cc1 (centres undefined) | n | n | n | n | n | n | n | n
COC(=O)c1ccc2nc(-c3ccco3)c(Cc3cccc(F)c3)n2c1 | n | n | n | x | x | n | x | x
COc1cccc(CNc2nc3cc(-c4ccccc4C)sc3c(=O)n2C)c1OC | n | n | n | x | x | n | x | x
CCSc1nnc(-c2c[nH]c3ccccc23)o1 | n | n | n | n | n | n | x | x
Cc1ccccc1CNC(=O)C1CCC(=O)N(Cc2cccc(F)c2)C1 (centres undefined) | n | n | n | n | n | n | n | n
Cn1c(=O)c2c(ncn2CC(=O)N2CCN(S(=O)(=O)c3ccccc3)CC2)n(C)c1=O | n | n | n | 57.2 | n | n | n | n
Cc1c(C(=O)c2ccc(F)cc2F)c2ccccn2c1CCC#N | n | n | n | 61.8 | n | n | n | n
COc1cccc(C(=O)N/N=C(/c2ccccc2)c2ccccn2)c1 | n | n | n | n | n | n | x | x
